Compound activity from PubChem.
The list is not random: actives were taken first. Their share in the collection is about 3.5%.
MrgX1 antag: human MrgX1 receptor antagonism, primary screen. B-score at 10 µM. 310,000 compounds, 1.3% hits. MRGX1-HEK293 calcium flux, Fluo-4, BAM8-22 antagonism; stronger effect = lower value. Q96LB2;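 active = calcium-response B-score plate-corrected more than 3 library SD below zero, starting fluorescence within 5 deviations, no agonist response on first addition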;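 also: peak minus trough fluorescence over baseline after final BAM8-22 challenge near maximal dose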
Target sequence (Q96LB2 whole entry, looked up): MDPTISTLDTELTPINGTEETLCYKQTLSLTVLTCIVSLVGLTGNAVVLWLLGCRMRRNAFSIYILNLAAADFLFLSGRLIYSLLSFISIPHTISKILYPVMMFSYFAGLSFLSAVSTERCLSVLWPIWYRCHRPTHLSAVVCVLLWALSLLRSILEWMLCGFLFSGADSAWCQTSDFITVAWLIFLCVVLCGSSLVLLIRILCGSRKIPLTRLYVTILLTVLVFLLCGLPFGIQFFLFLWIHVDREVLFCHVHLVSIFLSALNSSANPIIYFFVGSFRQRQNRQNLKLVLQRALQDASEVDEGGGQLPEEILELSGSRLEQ
RGS4 pot: RGS4 potentiation or activation. HEK293 M3R/inducible RGS4, carbachol calcium flux Fluo4; stronger effect = lower value. B-score at 10 µM. 310,000 compounds, 0.92% hits;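 active = B-score of the integrated calcium signal more than 4 SD below the library mean, with starting fluorescence not abnormally high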;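 also: negative B-score means reduced calcium response which marks RGS4 activation or potentiation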
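test system = M3R-expressing HEK293 line, RGS4 induced by doxycycline | probe or stimulus = carbachol at ECmax as muscarinic agonist stimulus | timing = dye loading 30 min 37 °C, buffer rest 30 min RT | signal = calcium dye Fluo4 fluorescence | evaluation = B score from integrated fluorescence ratio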
RGS4 block: human RGS4 inhibition; 310,000 compounds, 0.45% hits; B-score at 10 µM; P49798; HEK293 M3R/RGS4 inducible, Fluo-4 calcium flux; stronger effect = higher value; triggered by carbachol at its EC20;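 active = B-score, a plate-corrected calcium signal, over three deviations above library mean, with baseline fluorescence within five deviations of library mean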;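 also: RGS4 expression induced by doxycycline in cells with stable M3 receptor; B-score is computed from the integrated fluorescence ratio over baseline after carbachol; higher B-score means a larger calcium signal and so more RGS4 inhibition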
Target sequence (P49798 whole entry, looked up): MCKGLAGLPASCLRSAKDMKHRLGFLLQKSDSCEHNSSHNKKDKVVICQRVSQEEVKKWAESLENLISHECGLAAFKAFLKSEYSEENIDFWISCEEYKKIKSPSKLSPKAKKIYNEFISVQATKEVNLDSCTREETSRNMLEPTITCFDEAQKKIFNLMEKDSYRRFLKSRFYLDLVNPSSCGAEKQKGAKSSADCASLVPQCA
MrgX1 PAM: human MrgX1 positive allosteric modulation, primary screen; 310,000 compounds, 0.63% hits; AID 588675; MrgX1-HEK293, Fluo-4 calcium flux, FDSS; stronger effect = higher value; B-score at 10 µM; Q96LB2;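 active = plate-corrected calcium response at least 3 library SD above typical, normal starting fluorescence, not activating the receptor alone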;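 also: compound read alongside a low EC10 to EC30 dose of BAM8-22 agonist; peak minus trough fluorescence over baseline measured at the second addition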
MrgX1 ag: human MrgX1 receptor agonism, primary screen; 310,000 compounds, 0.44% hits; B-score at 10 µM; Q96LB2; MrgX1-HEK293 cells, Fluo-4 calcium fluorescence, agonist mode; stronger effect = higher value;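 active = calcium response B-score plate-corrected fluorescence ratio at least 3 library SD, with starting fluorescence B-score inside 5 SD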
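System: HEK293 cells stably expressing human MrgX1 receptor; Dosing: test compound in the initial addition of three; Schedule: overnight plating, then 30 min 37 °C plus 30 min room-temperature dye loading; Detection: kinetic calcium dye fluorescence, Fluo-4 NW; Controls: per-plate positive and negative controls for Z′ factor.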
MrgX1 antag conf: reconfirmed antagonist of human MrgX1 receptor signaling; shares compounds with MrgX1 antag; MrgX1-HEK293, BAM8-22 calcium flux, Fluo-4; stronger effect = lower value; remaining BAM8-22 calcium response % of control (stronger effect = lower value), % at 10 µM; 2,300 compounds, 19% hits; AID 602420;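 active = remaining agonist calcium response no higher than 100% minus 3 SD of agonist-only control wells, with starting fluorescence near control levels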;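 also: agonist BAM8-22 given at a near maximal EC90 to ECmax level; peak minus minimum fluorescence divided by baseline after agonist addition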
HEK293 Ca flux: MrgX1 antagonist counter-screen hit in parental HEK293 cells. fluorescence ratio F(max-min)/F0 at 10 µM. Fluo-4 calcium fluorescence, FDSS. AID 624111. shares compounds with MrgX1 antag. 4,000 compounds, 2% hits;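 active = duplicate-averaged calcium fluorescence ratio at least three times the standard deviation of buffer wells, a nonspecific response in parental cells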
HEK293 Ca counter: MrgX1 allosteric activator counter-screen hit in parental HEK293 cells | shares compounds with MrgX1 antag | parental HEK293 calcium flux, Fluo-4 fluorescence ratio; stronger effect = higher value | fluorescence ratio F(max-min)/F0 at 10 µM | 4,000 compounds, 0.4% hits | AID 624114;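 active = calcium fluorescence ratio, averaged over duplicates, at least 3 SD of the buffer-well ratio, meaning a nonspecific response in receptor-free cells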;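 also: untransfected parental HEK293 lacking MrgX1 used as counterscreen for MrgX1 allosteric activators; fluorescence change taken during the second addition on a kinetic imager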
HEK293 Ca cntr2: counter-screen for MrgX1 activators: effect in parental HEK293 cells. shares compounds with MrgX1 antag. Fluo-4 calcium fluorescence (FDSS); stronger effect = higher value. fluorescence ratio F(max-min)/F0 at 10 µM. 4,000 compounds, 8.7% hits. AID 624115;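 active = calcium fluorescence ratio at least three times the spread of buffer wells, meaning a non-specific response in parental cells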
Of the large screens only hits and unclear results are named; the others gave an inactive call (follow-up assays come after a bar, where shown); ! = not active in a repeat.

CCOc1ccc(S(=O)(=O)NCCC(=O)NC2CCCCC2)cc1	none
CC1CN(C(=O)Cn2cc(SCC(=O)N3CCOCC3)c3ccccc32)CC(C)O1 (stereo not drawn)	none
Cc1ccccc1NC(=O)CSc1ccc(-c2ccc(-n3cccn3)cc2)nn1	none
CC(=O)Nc1ccc(C=C(C(C)=O)C(C)=O)cc1	none
Cc1ccc(CCC(=O)Nc2ccccc2C(=O)O)o1	none
O=C(Cc1nc2ccccc2[nH]1)c1ccc(Br)cc1	none
COc1ccccc1NC(=O)CSc1ccc(-c2ccc(-n3ccnc3)cc2)nn1	MrgX1 antag -5.1 | MrgX1 antag conf inactive | HEK293 Ca flux inactive | HEK293 Ca counter inactive | HEK293 Ca cntr2 inactive
Cc1ccc(C)c(C(=O)COC(=O)c2ccccc2N2C(=O)C3C4CCC(C4)C3C2=O)c1 (stereo not drawn)	MrgX1 antag -6 | MrgX1 antag conf inactive | HEK293 Ca flux inactive | HEK293 Ca counter inactive | HEK293 Ca cntr2 inactive
O=c1[nH]nc2n1CCCCC2	MrgX1 antag -10.1 | MrgX1 antag conf inactive | HEK293 Ca flux inactive | HEK293 Ca counter inactive | HEK293 Ca cntr2 inactive
COc1cccc(NC(=O)Nc2ccc3c(c2)N(C)C(=O)CS3)c1	MrgX1 antag -7.3 | MrgX1 antag conf 42% | HEK293 Ca flux inactive | HEK293 Ca counter inactive | HEK293 Ca cntr2 inactive
O=C(Nc1cccnc1)c1cc(-c2ccc(Br)cc2)on1	MrgX1 antag -8.7 | MrgX1 antag conf inactive | HEK293 Ca flux inactive | HEK293 Ca counter inactive | HEK293 Ca cntr2 inactive
COCc1ccc(C(=O)N2CCCCC2C(=O)Nc2ccc(-n3nc(C)cc3C)cc2)o1 (stereo not drawn)	none
O=C(NCc1nnc(SCC(=O)N2CCN(c3ccccc3)CC2)o1)c1c(F)cccc1F	MrgX1 antag -5.74 | MrgX1 antag conf inactive | HEK293 Ca flux inactive | HEK293 Ca counter inactive | HEK293 Ca cntr2 inactive
CCOc1ccc2c(c1)C(NC(C)=O)C(=O)N2CCN1CCOCC1 (stereo not drawn)	MrgX1 antag -12 | MrgX1 antag conf inactive | HEK293 Ca flux inactive | HEK293 Ca counter inactive | HEK293 Ca cntr2 inactive
CC(C)Sc1nc2c(c(=O)n1C)SC(C)C2 (stereo not drawn)	MrgX1 antag -6.9 | MrgX1 antag conf inactive | HEK293 Ca flux inactive | HEK293 Ca counter inactive | HEK293 Ca cntr2 inactive
O=C(CCl)Nc1cc(-c2ccccc2)nn1-c1ccccc1	MrgX1 antag -5.3 | MrgX1 antag conf inactive | HEK293 Ca flux inactive | HEK293 Ca counter inactive | HEK293 Ca cntr2 57
COCCCn1c(O)c(/C=C2\N=C(C#N)C(=Nc3ccc(C)cc3)O2)sc1=S	MrgX1 antag -11.1 | MrgX1 antag conf inactive | HEK293 Ca flux inactive | HEK293 Ca counter inactive | HEK293 Ca cntr2 inactive
CCCOC(=O)C1=C(C)NC2=C(C(=O)C(C(=O)OC)C(C)C2)C1c1ccc(N(CC)CC)cc1 (stereo not drawn)	MrgX1 antag -7.8 | MrgX1 antag conf inactive | HEK293 Ca flux inactive | HEK293 Ca counter inactive | HEK293 Ca cntr2 inactive
O=C(NC1CCCCC1)C(=S)N1CCOCC1	MrgX1 antag -5.4 | MrgX1 antag conf inactive | HEK293 Ca flux inactive | HEK293 Ca counter inactive | HEK293 Ca cntr2 inactive
Cc1ccccc1-c1nnn(CC(=O)N(C)CC(=O)Nc2ccccc2C(F)(F)F)n1	none
CC(=O)c1sc(NC(=O)CN2C(=O)NC3(CCCC3)C2=O)nc1-c1ccccc1	MrgX1 antag -6.4 | MrgX1 antag conf inactive | HEK293 Ca flux inactive | HEK293 Ca counter inactive | HEK293 Ca cntr2 inactive
COc1ccc(-c2cc(C(F)(F)F)n3ncc(C(=O)N4CCCCC4c4cccnc4)c3n2)cc1 (stereo not drawn)	MrgX1 antag -5.79 | MrgX1 antag conf inactive | HEK293 Ca flux inactive | HEK293 Ca counter inactive | HEK293 Ca cntr2 inactive
Cc1cccc(C)c1NC(=O)C1NC(=O)CC1c1ccccc1 (stereo not drawn)	MrgX1 antag -9.5 | MrgX1 antag conf inactive | HEK293 Ca flux inactive | HEK293 Ca counter inactive | HEK293 Ca cntr2 inactive
COc1ccc(/C(C)=N/Nc2ccc(C(=O)O)cc2)c(OC)c1	none
C=C1C(=O)O[C@H]2C[C@]3(C)C([C@@H](OC(=O)/C(C)=C/C)[C@H]12)[C@](C)(O)CC[C@H]3O (stereo partly drawn)	none
CC1CC(=O)c2cnc(NCc3ccco3)nc2C1 (stereo not drawn)	MrgX1 antag -7.2 | MrgX1 antag conf inactive | HEK293 Ca flux inactive | HEK293 Ca counter inactive | HEK293 Ca cntr2 inactive
O=C1CSC(c2cccc([N+](=O)[O-])c2)N1CCc1ccccc1 (stereo not drawn)	none
CC(C)S(=O)(=O)c1ccc(C(=O)Nc2ccc(F)cc2F)cn1	MrgX1 antag -5.85 | MrgX1 antag conf inactive | HEK293 Ca flux inactive | HEK293 Ca counter inactive | HEK293 Ca cntr2 inactive
CC1(C)N=C(SCC(=O)Nc2ccc(Cl)cc2Cl)C(c2ccccc2)=N1	MrgX1 antag -7 | MrgX1 antag conf 80% | HEK293 Ca flux inactive | HEK293 Ca counter inactive | HEK293 Ca cntr2 inactive
Cc1cccnc1CCNC(=O)c1ccc(OC2CCN(Cc3ccccn3)CC2)cc1	MrgX1 antag -10 | MrgX1 antag conf inactive | HEK293 Ca flux inactive | HEK293 Ca counter inactive | HEK293 Ca cntr2 inactive
CCCn1c(O)c(N=NC(=O)CNC(=O)c2ccncc2)c2ccccc21	none
CCN(CC)S(=O)(=O)c1ccc2c(c1)c(=O)c(C(=O)NCCc1ccccc1)cn2C	none
CCOC(=O)CNC(=O)CSc1ncnc2c1cnn2-c1ccccc1	MrgX1 antag -6.1 | MrgX1 antag conf inactive | HEK293 Ca flux inactive | HEK293 Ca counter inactive | HEK293 Ca cntr2 inactive
Cc1ccc(C(=O)Nc2nnc(NC(=S)Nc3ccccc3)s2)cc1	none
O=[N+]([O-])c1ccc(Cn2cc(-c3cccc(C(F)(F)F)c3)nn2)cc1	none
Cn1c(C(=O)N2CCc3ccccc3C2)cc2c(=O)n3ccccc3nc21	MrgX1 antag -5.8 | MrgX1 antag conf inactive | HEK293 Ca flux inactive | HEK293 Ca counter inactive | HEK293 Ca cntr2 inactive
COc1ccc(CCNC(=O)CN2C(=O)C3(OCCCO3)c3ccccc32)cc1OC	MrgX1 antag -5.4 | MrgX1 antag conf 84% | HEK293 Ca flux inactive | HEK293 Ca counter inactive | HEK293 Ca cntr2 inactive
CCCCC(=O)NC1=C(C(=O)OC)SCC1	MrgX1 antag -4.9 | MrgX1 antag conf inactive | HEK293 Ca flux inactive | HEK293 Ca counter inactive | HEK293 Ca cntr2 inactive
CC(=O)c1cc2c(cc1NC(=O)CSc1nc3ccccc3[nH]1)OCO2	MrgX1 antag -6.6 | MrgX1 antag conf 75% | HEK293 Ca flux inactive | HEK293 Ca counter inactive | HEK293 Ca cntr2 inactive
O=C(NC1CCCCC1)C1CC(=O)N(c2ccccc2)C1 (stereo not drawn)	none
